# Experimental data taken from ChEMBL document CHEMBL1152304, “Alteration of the bis-tetrahydrofuran core stereochemistries in asimicin can affect the cytotoxicity” (J Med Chem, 2008).
# Assays:
# L1210 [1] = experiment: Cytotoxicity against mouse L1210 cells at 15 ug by disk diffusion assay; assay type: functional
# Procedure, shortened: (§1)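 15 µL of sample dried overnight on 6.5 mm filter disk. Disk placed near edge of 60 mm dish of cells plated in soft agar, incubated 7-10 days. Zone of inhibition measured from disk edge to start of normal-sized colony formation, disk diameter taken as 200 units. Overly toxic samples diluted 1:4 or 1:10 and retested.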
# L1210 [2] = experiment: Cytotoxicity against mouse L1210 cells at 3.75 ug by disk diffusion assay; assay type: functional; procedure, shortened: as §1
# L1210 [3] = experiment: Cytotoxicity against mouse L1210 cells at 0.94 ug by disk diffusion assay; assay type: functional; procedure, shortened: as §1
# [4] = Inhibition of bovine heart mitochondrial complex1 activity; parameters: species or system Bos taurus
# Procedure, shortened: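 Bovine heart submitochondrial particles, 15 µg/mL, in 0.25 M sucrose, 1 mM MgCl2, 50 mM phosphate pH 7.5. Inhibitor added at various concentrations and equilibrated 5 min. Reaction started with 150 µM NADH and followed spectrophotometrically at 340 nm. IC50 derived.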
# HCT-116 [5] = experiment: Cytotoxicity against human HCT116 cells; assay type: functional, cell-based
# HCT-116 [6] = experiment: Cytotoxicity against human HCT116 cells at 15 ug by disk diffusion assay; assay type: functional; procedure, shortened: as §1
# L1210 [7] = experiment: Cytotoxicity against mouse L1210 cells at 60 ug by disk diffusion assay; assay type: functional; procedure, shortened: as §1
# MC-38 [8] = experiment: Cytotoxicity against mouse Colon 38 cells at 15 ug by disk diffusion assay; assay type: functional; procedure, shortened: as §1
# CCRF-CEM = experiment: Cytotoxicity against human CEM cells at 15 ug by disk diffusion assay; assay type: functional; procedure, shortened: as §1
# MC-38 [9] = experiment: Cytotoxicity against mouse Colon 38 cells at 0.94 ug by disk diffusion assay; assay type: functional; procedure, shortened: as §1
# MC-38 [10] = experiment: Cytotoxicity against mouse Colon 38 cells at 60 ug by disk diffusion assay; assay type: functional; procedure, shortened: as §1
# MC-38 [11] = experiment: Cytotoxicity against mouse Colon 38 cells at 3.75 ug by disk diffusion assay; assay type: functional; procedure, shortened: as §1
# [12] = Cytotoxicity against human CFU-GM cells at 0.94 ug by disk diffusion assay; assay type: functional; procedure, shortened: as §1
# [13] = Cytotoxicity against human CFU-GM cells at 15 ug by disk diffusion assay; assay type: functional; procedure, shortened: as §1
# [14] = Cytotoxicity against human CFU-GM cells at 60 ug by disk diffusion assay; assay type: functional; procedure, shortened: as §1
# [15] = Cytotoxicity against human H125M cells at 15 ug by disk diffusion assay; assay type: functional; procedure, shortened: as §1
# [16] = Cytotoxicity against human CFU-GM cells at 3.75 ug by disk diffusion assay; assay type: functional; procedure, shortened: as §1
# [17] = Cytotoxicity against human H125M cells at 60 ug by disk diffusion assay; assay type: functional; procedure, shortened: as §1
Compound,inhibition zone (IZ) (L1210 [1]) [Zone units],inhibition zone (IZ) (L1210 [2]) [Zone units],inhibition zone (IZ) (L1210 [3]) [Zone units],IC50 [4] [nM],IC50 (HCT-116 [5]) [nM],inhibition zone (IZ) (HCT-116 [6]) [Zone units],inhibition zone (IZ) (L1210 [7]) [Zone units],inhibition zone (IZ) (MC-38 [8]) [Zone units],inhibition zone (IZ) (CCRF-CEM) [Zone units],inhibition zone (IZ) (MC-38 [9]) [Zone units],inhibition zone (IZ) (MC-38 [10]) [Zone units],inhibition zone (IZ) (MC-38 [11]) [Zone units],inhibition zone (IZ) [12] [Zone units],inhibition zone (IZ) [13] [Zone units],inhibition zone (IZ) [14] [Zone units],inhibition zone (IZ) [15] [Zone units],inhibition zone (IZ) [16] [Zone units],inhibition zone (IZ) [17] [Zone units]
CCCCCCCCCC[C@H](O)[C@H]1CC[C@@H]([C@@H]2CC[C@H]([C@H](O)CCCCCCCCCC[C@@H](O)CC3=C[C@H](C)OC3=O)O2)O1 [rolliniastatin-1],200,250,100,3,0.22,600,600,1000,0,700,900,800,400,350,750,600,400,–
CCCCCCC[C@H](O)CC[C@H](O)[C@H]1CC[C@H]([C@H]2CC[C@H]([C@@H](O)CCCCCCCCCC[C@@H](O)CC3=C[C@H](C)OC3=O)O2)O1,300,400,100,–,–,600,600,900,150,750,>1000,850,450,300,750,550,450,–
CCCCCCCCCC[C@H](O)[C@H]1CC[C@H]([C@H]2CC[C@H]([C@@H](O)CCCCCCCCCC[C@@H](O)CC3=C[C@H](C)OC3=O)O2)O1,150,400,100,9,0.45,600,800,800,150,700,800,800,–,–,–,450,–,–
CCCCCCCCCC[C@@H](O)[C@H]1CC[C@@H]([C@@H]2CC[C@H]([C@H](O)CCCCCCCCCC[C@@H](O)CC3=C[C@H](C)OC3=O)O2)O1,100,150,150,7.5,18,500,450,800,0,550,800,750,450,300,650,350,500,–
CCCCCCCCCC[C@@H](O)[C@@H]1CC[C@@H]([C@@H]2CC[C@@H]([C@H](O)CCCCCCCCCC(O)CC3=CC(C)OC3=O)O2)O1 (some centres undefined) [BULLATACIN],200,250,150,2.5,1.4,650,550,850,100,650,1000,800,450,550,700,–,450,400
